Measured values published in ChEMBL document CHEMBL1134284, “The biological effects of structural variation at the meta position of the aromatic rings and at the end of the alkenyl chain in the alkenyldiarylmethane series of non-nucleoside reverse transcriptase inhibitors” (J Med Chem, 2001).

What was measured:
[1] = (§1) Antiviral activity against Ba-L monocyte tropic isolate strain in monocyte; assay type: functional; details: Homo sapiens
Procedure, shortened: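 Monocytes isolated from hepatitis- and HIV-seronegative donors by Ficoll-Hypaque gradient, cultured 6 days into macrophages, then infected with Ba-L. Medium RPMI 1640 with 10% FBS, 2 mM glutamine, penicillin/streptomycin. Replication read as p24 antigen by ELISA 6 days postinfection. […] Run in triplicate, with AZT as positive control.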

[2] = tested on: CCRF-CEM; assay: Antiviral activity against site directed 4X AZT resistant isolate HIV-1 L100I in CEM cells; assay type: functional, cell-based, Homo sapiens
Procedure, shortened: (§2)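 CEM-SS cells infected with low-cytopathicity site-directed RT-mutant NL4-3 clones (A98G, L74V, 4XAZT = D67N/K70R/T215Y/K219Q, 4XAZT/L100I). Replication was quantified by p24 ELISA rather than cytoprotection. […] Triplicate, variation of mean about 10%.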

[3] = tested on: CCRF-CEM; assay: Antiviral activity against site directed 4X AZT resistant isolate HIV-1 in CEM cells; assay type: functional, cell-based, Homo sapiens
[4] = tested on: CCRF-CEM; assay: Antiviral activity against site directed resistant isolate HIV-1 K101E in CEM cells; assay type: functional, cell-based, Homo sapiens
[5] = tested on: CCRF-CEM; assay: Antiviral activity against site directed resistant isolate HIV-1 K103N in CEM cells; assay type: functional, cell-based, Homo sapiens
Procedure, shortened: (§3)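 CEM-SS cells in RPMI 1640 with 10% heat-inactivated FBS were infected with NL4-3 molecular clones carrying site-directed RT mutations. Cytoprotection from virus-induced syncytial killing was read by MTS/phenazine ethosulfate reduction (A490) 6 days after infection. […] Triplicate, variation of mean about 10%.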

[6] = tested on: CCRF-CEM; assay: Antiviral activity against site directed resistant isolate HIV-1 L100I in CEM cells; assay type: functional, cell-based, Homo sapiens; procedure, shortened: as §3
[7] = tested on: CCRF-CEM; assay: Antiviral activity against site directed resistant isolate HIV-1 L74V in CEM cells; assay type: functional, cell-based, Homo sapiens; procedure, shortened: as §2
[8] = tested on: CCRF-CEM; assay: Antiviral activity against site directed resistant isolate HIV-1 V106A in CEM cells; assay type: functional, cell-based, Homo sapiens; procedure, shortened: as §3
[9] = tested on: CCRF-CEM; assay: Antiviral activity against site directed resistant isolate HIV-1 Y181C in CEM cells; assay type: functional, cell-based, Homo sapiens; procedure, shortened: as §3
[10] = tested on: CCRF-CEM; assay: Antiviral activity against site directed resistant isolate HIV-1 Y188C in CEM cells; assay type: functional, cell-based, Homo sapiens; procedure, shortened: as §3
[11] = tested on: CCRF-CEM; assay: Antiviral activity against site directed wild-type enzyme isolate HIV-1 NL4-3WT in CEM cells; assay type: functional, cell-based; details: Homo sapiens
Procedure, shortened: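 Wild-type NL4-3 in CEM-SS cells, measured both by MTS cytoprotection 6 days after infection and by p24 ELISA. The IC50 is the mean of the two methods' values.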

[12] = tested on: Human immunodeficiency virus type 1 (RF/HAT ISOLATE); assay: Inhibitory concentration for cytopathicity of HIV-1RF in CEM-SS cells; assay type: functional, organism-based; details: Human immunodeficiency virus 1, RF
Procedure, shortened: (§4)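 CEM-SS cells kept in RPMI 1640 with 10% heat-inactivated FBS, 2 mM glutamine, penicillin/streptomycin. Microtiter assay with cytopathic HIV-1 RF, or mock infection for toxicity. Viability read by MTS/phenazine ethosulfate reduction (absorbance 490 nm) 6 days after infection. […] Triplicate.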

[13] = tested on: CEM-SS; assay: Concentration required for cytotoxicity against mock infected CEM-SS cells; assay type: functional; details: Homo sapiens; procedure, shortened: as §4
[14] = (§5) Antiviral activity against ROJO virus strain in PBLs (peripheral blood lymphocytes); assay type: functional, cell-based; details: Homo sapiens
Procedure, shortened: (§6)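 PBMCs isolated from hepatitis- and HIV-seronegative donors by Ficoll-Hypaque gradient and stimulated 3 days with phytohemagglutinin/IL-2. Infected with pediatric low-passage clinical isolates or NIAID subtype isolates, in RPMI 1640 with 10% FBS, 2 mM glutamine, penicillin/streptomycin. Replication read as supernatant reverse transcriptase activity. […] Run in triplicate, with AZT as positive control.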

[15] = (§7) Antiviral activity against SLKA virus strain in PBLs (peripheral blood lymphocytes); assay type: functional, cell-based; details: Homo sapiens; procedure, shortened: as §6
[16] = (§8) Antiviral activity against TEKI virus strain in PBLs (peripheral blood lymphocytes); assay type: functional, cell-based; details: Homo sapiens; procedure, shortened: as §6
[17] = (§9) Antiviral activity against WEJO virus strain in PBLs (peripheral blood lymphocytes); assay type: functional, cell-based; details: Homo sapiens; procedure, shortened: as §6
[18] = (§10) Antiviral activity against multi drug resistant MDR 769 strain in PBLs (peripheral blood lymphocytes); assay type: functional, cell-based; details: Homo sapiens
Procedure, shortened: (§11)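 PBMC from hepatitis- and HIV-seronegative donors isolated by Ficoll-Hypaque gradient and stimulated 3 days with phytohemagglutinin/IL-2 before infection. Medium RPMI 1640 with 10% FBS, 2 mM glutamine, penicillin/streptomycin. Replication read as supernatant reverse transcriptase activity. […] Run in triplicate, SD within triplicate under 10%; AZT positive control.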

[19] = (§12) Antiviral activity against subtype isolate A strain in PBLs (peripheral blood lymphocytes); assay type: functional, cell-based; details: Homo sapiens; procedure, shortened: as §6
[20] = (§13) Antiviral activity against subtype isolate B strain in PBLs (peripheral blood lymphocytes); assay type: functional, cell-based, Homo sapiens; procedure, shortened: as §6
[21] = (§14) Antiviral activity against subtype isolate C strain in PBLs (peripheral blood lymphocytes); assay type: functional, cell-based; details: Homo sapiens; procedure, shortened: as §6
[22] = (§15) Antiviral activity against subtype isolate D strain in PBLs (peripheral blood lymphocytes); assay type: functional, cell-based; details: Homo sapiens; procedure, shortened: as §6
[23] = (§16) Antiviral activity against subtype isolate F strain in PBLs (peripheral blood lymphocytes); assay type: functional, cell-based, Homo sapiens; details: Homo sapiens; procedure, shortened: as §6
[24] = (§17) Antiviral activity against subtype isolate G strain in PBLs (peripheral blood lymphocytes); assay type: functional, cell-based; details: Homo sapiens; procedure, shortened: as §6
[25] = (§18) Antiviral activity against subtype isolate O strain in PBLs (peripheral blood lymphocytes); assay type: functional, cell-based, Homo sapiens; procedure, shortened: as §6
[26] = tested on: CCRF-CEM; assay: Antiviral activity against site directed resistant isolate HIV-1 V179D in CEM cells; assay type: functional, cell-based, Homo sapiens; procedure, shortened: as §3
[27] = as §1; assay type: ADME; details: human, monocytes; read-out: TC50 (the source's name)
Procedure, shortened: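 Monocytes isolated from hepatitis- and HIV-seronegative donors by Ficoll-Hypaque gradient, cultured 6 days, then infected. Medium RPMI 1640 with 10% FBS, 2 mM glutamine, penicillin/streptomycin. Virus replication measured by p24 antigen ELISA 6 days postinfection. […] Run in triplicate, SD within triplicate under 10%; AZT positive control.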

[28] = tested on: CCRF-CEM; assay: Antiviral activity against site directed resistant isolates in HIV-1 A98G CEM cells; assay type: functional, cell-based, Homo sapiens; procedure, shortened: as §2
[29] = as §18; assay type: ADME, cell-based; details: human, read-out: TC50 (the source's name); procedure, shortened: as §11
[30] = as §10; assay type: ADME, cell-based; details: human, read-out: TC50 (the source's name); procedure, shortened: as §11
[31] = as §12; assay type: ADME, cell-based; details: human, read-out: TC50 (the source's name); procedure, shortened: as §11
[32] = as §13; assay type: ADME, cell-based; details: human, read-out: TC50 (the source's name); procedure, shortened: as §11
[33] = as §14; assay type: ADME, cell-based; details: human, read-out: TC50 (the source's name); procedure, shortened: as §11
[34] = (§19) Antiviral activity against subtype isolate E strain in PBLs (peripheral blood lymphocytes); assay type: ADME, cell-based; details: human, read-out: TC50 (the source's name); procedure, shortened: as §11
[35] = as §16; assay type: ADME, cell-based; details: human, read-out: TC50 (the source's name); procedure, shortened: as §11
[36] = as §17; assay type: ADME, cell-based; details: human, read-out: TC50 (the source's name); procedure, shortened: as §11
[37] = as §13; assay type: functional, cell-based; details: Homo sapiens; procedure, shortened: as §6
[38] = as §19; assay type: functional, cell-based; details: Homo sapiens; procedure, shortened: as §6
[39] = as §16; assay type: functional, cell-based; details: Homo sapiens; procedure, shortened: as §6
[40] = as §18; assay type: functional, cell-based; details: Homo sapiens; procedure, shortened: as §6
[41] = as §5; assay type: ADME, cell-based; details: human, read-out: TC50 (the source's name); procedure, shortened: as §11
[42] = as §7; assay type: ADME, cell-based; details: human, read-out: TC50 (the source's name); procedure, shortened: as §11
[43] = as §8; assay type: ADME, cell-based; details: human, read-out: TC50 (the source's name); procedure, shortened: as §11
[44] = as §15; assay type: ADME, cell-based; details: human, read-out: TC50 (the source's name); procedure, shortened: as §11
[45] = as §9; assay type: ADME, cell-based; details: human, read-out: TC50 (the source's name); procedure, shortened: as §11
[46] = cells; details: Homo sapiens

With `COC(=O)CCCC=C(c1cc(Cl)c(OC)c(C(=O)OC)c1)c1cc(Cl)c(OC)c(C(=O)OC)c1` as the molecule, how does the IC50 [1] read?
The IC50 was 5.4 µM.

And the IC50 [2]?
The IC50 was 0.49 µM.

What about the IC50 ([3]; Homo sapiens, CCRF-CEM) of the same molecule?
Its IC50 is 0.075 µM.

What about the IC50 [4] of the same molecule?
Its IC50 is 0.366 µM.

And the IC50 [5]?
The IC50 was 0.6 µM.

What about the IC50 [6] of the same molecule?
The IC50 was 0.408 µM.

And the IC50 [7]?
Its IC50 is 0.469 µM.

And the IC50 [8]?
The IC50 was > 20 µM.

What about the IC50 [9] of the same molecule?
The IC50 was > 20 µM.

What about the IC50 [10] of the same molecule?
Its IC50 is 3.3 µM.

And the IC50 [11]?
The IC50 was 0.85 µM.

And the EC50 [12]?
Its EC50 is 0.013 µM.

And the CC50 [13]?
Its CC50 is 31.6 µM.

And the IC50 [14]?
The IC50 was 0.75 µM.

And the IC50 [15]?
The IC50 was 1.3 µM.

What about the IC50 [16] of the same molecule?
The IC50 was 0.8 µM.

And the IC50 [17]?
The IC50 was 0.6 µM.

What about the IC50 [18] of the same molecule?
Its IC50 is 16.9 µM.

And the IC50 [19]?
The IC50 was 0.1 µM.

What about the IC50 [20] of the same molecule?
Its IC50 is 12.7 µM.

What about the IC50 [21] of the same molecule?
The IC50 was 0.41 µM.

What about the IC50 [22] of the same molecule?
Its IC50 is 0.18 µM.

What about the IC50 [23] of the same molecule?
Its IC50 is 1.3 µM.

And the IC50 [24]?
Its IC50 is 0.6 µM.

And the IC50 [25]?
Its IC50 is 12 µM.

And the IC50 [26]?
The IC50 was 1.3 µM.

What does the source list for `Cc1cn([C@H]2C[C@H](N=[N+]=[N-])[C@@H](CO)O2)c(=O)[nH]c1=O` [ZIDOVUDINE]?
IC50 [1]: 0.002 µM; CC50 [27]: > 200 µM; IC50 [2]: 0.87 µM; IC50 ([3]; ccrf-cem): 0.082 µM; IC50 [4]: 0.046 µM; IC50 [5]: 0.007 µM; IC50 [6]: 0.006 µM; IC50 [7]: 0.04 µM; IC50 [8]: 0.014 µM; IC50 [9]: 0.08 µM; IC50 [10]: 0.087 µM; IC50 [28]: 0.008 µM; IC50 [11]: 0.017 µM; CC50 [29]: > 170 µM; CC50 [30]: > 172 µM; CC50 [31]: > 180 µM; CC50 [32]: > 200 µM; CC50 [33]: > 200 µM; CC50 [34]: > 170 µM; CC50 [35]: > 200 µM; CC50 [36]: > 170 µM; IC50 [14]: 0.001 µM; IC50 [15]: 0.001 µM; IC50 [16]: 0.002 µM; IC50 [17]: 0.001 µM; IC50 [18]: 0.025 µM; IC50 [19]: 0.001 µM; IC50 [37]: 0.009 µM; IC50 [22]: 0.007 µM; IC50 [38]: 0.002 µM; IC50 [39]: 0.002 µM; IC50 [24]: 0.002 µM; IC50 [40]: 0.001 µM; CC50 [41]: > 190 µM; CC50 [42]: > 190 µM; CC50 [43]: > 190 µM; IC50 [26]: 0.02 µM; CC50 [44]: > 200 µM; CC50 [45]: > 190 µM; IC50 [46]: 0.004 µM
